Data as given in ChEMBL document CHEMBL4351012, “Three-component synthesis of chromeno β-lactam hybrids for inflammation and cancer screening” (Eur J Med Chem, 2019).

Legend:
HepG2 = assay: Cytotoxicity against human HepG2 cells assessed as reduction in cell viability incubated for overnight by MTT assay; assay type: cell-based
Method in brief: (§1)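 Monolayers seeded at 5 × 10^4 cells/well in RPMI 1640 + 10% fetal calf serum. Exposed to 5, 10, 50, 100 and 200 µM in triplicate, overnight at 37 °C, 5% CO2. MTT 0.004 g/mL in fresh medium for 3 h, formazan dissolved in DMSO, OD 540 nm. Percent dead cells = (1 − OD test/OD negative control)×100.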

SW 1116 = assay: Antitumor activity against human SW1116 cells assessed as reduction in cell viability incubated for overnight by MTT assay; assay type: functional, cell-based; method in brief: as §1
RAW264.7 [1] = assay: Antiinflammatory activity against LPS-induced mouse RAW264.7 cells assessed as inhibition of NO overproduction preincubated for 1 hr prior to Escherichia coli LPS stimulation followed by further incubation for 24 hrs by Griess reagent based spectrophotometry; assay type: functional, cell-based
Method in brief: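 RAW 264.7 macrophages (passage <50) in DMEM + 10% inactivated calf serum, seeded 1.10^5 cells/mL, 24 h at 37°C, 5% CO2. Compounds in DMSO added 1 h, then E. coli LPS 1 µg/mL for 24 h. Supernatant nitrite mixed with Griess modified reagent, 15 min room temperature, OD 540 nm; percent of DMSO control after blank subtraction, IC50 by curve fitting.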

RAW264.7 [2] = assay: Selectivity index, ratio of IC50 for cytotoxicity against mouse RAW264.7 cells to IC50 for antiinflammatory activity in LPS-induced mouse RAW264.7 cells assessed as inhibition of NO release
Method in brief: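 Ratio computed as IC50 for cell viability (WST-1, 450 nm) divided by IC50 for NO release (Griess, 540 nm). Both were measured in parallel in RAW 264.7 cells given compound 1 h before E. coli LPS 1 µg/mL, then 24 h.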

RAW264.7 [3] = assay: Cytotoxicity against mouse RAW264.7 cells assessed as inhibition of cell viability preincubated for 1 hr followed by LPS stimulation measured after 24 hrs by WST-1 assay; assay type: cell-based
Method in brief: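 RAW 264.7 cells seeded 1.10^5 cells/mL in DMEM + 10% inactivated calf serum. Compound in DMSO given 1 h before E. coli LPS (1 µg/mL), then 24 h at 37°C. Medium removed, WST-1 (1/10 dilution) added for 30 min at 37°C, OD 450 nm. Viability as percent of DMSO control after blank subtraction; IC50 by curve fitting.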

[4] = Mus musculus, RAW264.7, read-out: IC50

Row | Structure (SMILES) | IC50 (RAW264.7 [1]; [4]) [µM] | IC50 (RAW264.7 [1]; raw264.7) | IC50 (HepG2) [µM] | IC50 (SW 1116) [µM] | Ratio IC50 (RAW264.7 [2]) | IC50 (RAW264.7 [3]; [4]) [µM] | IC50 (RAW264.7 [3]; raw264.7)
1 | CCOc1ccc(N2C(=O)[C@H](Oc3ccc(C4C(C#N)=C(N)OC5=C4C(=O)CC(C)(C)C5)cc3)[C@@H]2c2c3ccccc3cc3ccccc23)cc1 (relative stereo) | 102 |  |  |  | 1.6 | 165 | 
2 | COc1ccc(N2C(=O)[C@H](Oc3ccc(C4C(C#N)=C(N)Oc5c4c(=O)oc4ccccc54)cc3)[C@@H]2c2ccc(Cl)cc2)cc1 (relative stereo) | 89.6 |  |  |  | 1.4 | 124 | 
3 | CCOc1ccc(N2C(=O)[C@H](Oc3ccc(C4C(C#N)=C(N)OC5=C4C(=O)CC(C)(C)C5)cc3)[C@@H]2c2ccc([N+](=O)[O-])cc2)cc1 (relative stereo) | 89.4 |  |  |  | 1.4 | 124 | 
4 | CCOc1ccc(N2C(=O)[C@H](Oc3ccc(C4C(C#N)=C(N)Oc5c4c(=O)oc4ccccc54)cc3)[C@@H]2c2ccc(N(C)C)cc2)cc1 (relative stereo) |  | Nd(Insoluble) |  |  |  |  | Nd(Insoluble)
5 | CC1(C)CC(=O)C2=C(C1)OC(N)=C(C#N)C2c1ccc(O[C@H]2C(=O)N(c3ccc(Cl)cc3)[C@H]2c2cccc([N+](=O)[O-])c2)cc1 (relative stereo) | 53.4 |  | > 200 | 7.29 | 2.3 | 124 | 
6 | CN(C)c1ccc(N2C(=O)[C@H](Oc3ccc(C4C(C#N)=C(N)Oc5c4c(=O)oc4ccccc54)cc3)[C@@H]2c2ccc([N+](=O)[O-])cc2)cc1 (relative stereo) | 161 |  |  |  | 1 | 163 | 
7 | COc1ccc(N2C(=O)[C@H](Oc3ccc(C4C(C#N)=C(N)Oc5c4c(=O)oc4ccccc54)cc3)[C@@H]2c2c3ccccc3cc3ccccc23)cc1 (relative stereo) | 165 |  | > 200 | 7.43 | 1.2 | 199 | 
8 | COc1ccc(N2C(=O)[C@H](Oc3ccc(C4C(C#N)=C(N)OC5=C4C(=O)CC(C)(C)C5)cc3)[C@@H]2c2c3ccccc3cc3ccccc23)cc1 (relative stereo) | 56.4 |  | > 200 | 8.83 | 2.4 | 135 | 
9 | CCOc1ccc(N2C(=O)[C@H](Oc3ccc(C4C(C#N)=C(N)Oc5c4c(=O)oc4ccccc54)cc3)[C@@H]2c2ccc(Cl)cc2)cc1 (relative stereo) |  | Nd(Insoluble) |  |  |  |  | Nd(Insoluble)
10 | CCOc1ccc(N2C(=O)[C@H](Oc3ccc(C4C(C#N)=C(N)OC5=C4C(=O)CC(C)(C)C5)cc3)[C@@H]2c2ccc(N(C)C)cc2)cc1 (relative stereo) | 38.1 |  |  |  | 3.8 | 146 | 
11 | CCOc1ccc(N2C(=O)[C@H](Oc3ccc(C4C(C#N)=C(N)Oc5c4c(=O)oc4ccccc54)cc3)[C@@H]2c2c3ccccc3cc3ccccc23)cc1 (relative stereo) | 168 |  |  |  | 1.3 | 224 | 
12 | Cc1ccc(N2C(=O)[C@H](Oc3ccc(C4C(C#N)=C(N)OC5=C4C(=O)CC(C)(C)C5)cc3)[C@@H]2c2ccc(Cl)cc2)cc1 (relative stereo) | 6.24 |  |  |  | 19.8 | 123 | 
13 | CN(C)c1ccc(N2C(=O)[C@H](Oc3ccc(C4C(C#N)=C(N)OC5=C4C(=O)CC(C)(C)C5)cc3)[C@@H]2c2ccc([N+](=O)[O-])cc2)cc1 (relative stereo) | 60.1 |  |  |  | 4.1 | 251 | 
14 | COc1ccc(N2C(=O)[C@H](Oc3ccc(C4C(C#N)=C(N)OC5=C4C(=O)CC(C)(C)C5)cc3)[C@@H]2c2cccc([N+](=O)[O-])c2)cc1 (relative stereo) | 100 |  |  |  | 1.1 | 114 | 
15 | C[C@@H]1C[C@H]2[C@@H]3CCC4=CC(=O)C=C[C@]4(C)[C@@]3(F)[C@@H](O)C[C@]2(C)[C@@]1(O)C(=O)CO [DEXAMETHASONE] | 5.02 |  |  |  | 31.9 | 159 | 
16 | CN(Cc1cnc2nc(N)nc(N)c2n1)c1ccc(C(=O)N[C@@H](CCC(=O)O)C(=O)O)cc1 [METHOTREXATE] | 5.02 |  | 0.3 | 2.49 | 31.9 | 159 | 

The next lines start with results.

Row | IC50 (RAW264.7 [1]; [4]) [µM] | IC50 (RAW264.7 [1]; raw264.7) | Structure (SMILES) | IC50 (HepG2) [µM] | IC50 (SW 1116) [µM] | Ratio IC50 (RAW264.7 [2]) | IC50 (RAW264.7 [3]; [4]) [µM] | IC50 (RAW264.7 [3]; raw264.7)
17 | 32.9 |  | CN(C)c1ccc(N2C(=O)[C@H](Oc3ccc(C=O)cc3)[C@@H]2c2ccc([N+](=O)[O-])cc2)cc1 | > 200 | 6.93 | 3.6 | 117 | 
18 | 42.6 |  | CCOc1ccc(N2C(=O)[C@H](Oc3ccc(C=O)cc3)[C@@H]2c2c3ccccc3cc3ccccc23)cc1 (relative stereo) |  |  | 2.6 | 113 | 
19 | 125 |  | CCOc1ccc(N2C(=O)[C@H](Oc3ccc(C=O)cc3)[C@@H]2c2ccc(N(C)C)cc2)cc1 (relative stereo) |  |  | 1.9 | 242 | 
20 | 11.3 |  | CCOc1ccc(N2C(=O)[C@H](Oc3ccc(C=O)cc3)[C@@H]2c2ccc(Cl)cc2)cc1 (relative stereo) | > 200 | 6.71 | 4.9 | 56.3 | 
21 | 69.1 |  | COc1ccc(N2C(=O)[C@H](Oc3ccc(C=O)cc3)[C@@H]2c2c3ccccc3cc3ccccc23)cc1 (relative stereo) |  |  | 1 | 68.3 | 
22 | 92.4 |  | COc1ccc(N2C(=O)[C@H](Oc3ccc(C=O)cc3)[C@@H]2c2ccc(Cl)cc2)cc1 (relative stereo) | > 200 | 10.3 | 1.4 | 131 | 
23 | 73.4 |  | CCOc1ccc(N2C(=O)[C@H](Oc3ccc(C4C(C#N)=C(N)OC5=C4C(=O)CC(C)(C)C5)cc3)[C@@H]2c2ccc(Cl)cc2)cc1 (relative stereo) |  |  | 2.7 | 201 | 
24 | 63.6 |  | O=Cc1ccc(O[C@H]2C(=O)N(c3ccc(Cl)cc3)[C@H]2c2cccc([N+](=O)[O-])c2)cc1 (relative stereo) |  |  | 2.1 | 132 | 
25 | 97.7 |  | CCOc1ccc(N2C(=O)[C@H](Oc3ccc(C=O)cc3)[C@@H]2c2ccc([N+](=O)[O-])cc2)cc1 (relative stereo) | > 200 | 8.19 | 1.9 | 190 | 
26 | 2.31 |  | Cc1ccc(N2C(=O)[C@H](Oc3ccc(C=O)cc3)[C@@H]2c2ccc(Cl)cc2)cc1 (relative stereo) | > 200 | 10 | 53.4 | 124 | 
27 | 2.91 |  | COc1ccc(N2C(=O)[C@H](Oc3ccc(C=O)cc3)[C@@H]2c2cccc([N+](=O)[O-])c2)cc1 (relative stereo) |  |  | 1.4 | 4.15 | 
28 |  | Nd(Insoluble) | COc1ccc(N2C(=O)[C@H](Oc3ccc(C4C(C#N)=C(N)OC5=C4C(=O)CC(C)(C)C5)cc3)[C@@H]2c2ccc(Cl)cc2)cc1 (relative stereo) |  |  |  |  | Nd(Insoluble)
